# Screening results deposited in PubChem BioAssay by Broad Institute.
# GASC1 inh: inhibitors of GASC-1 (KDM4C) histone demethylase, primary screen, biochemical, single concentration HTS | 96,000 compounds, 0.15% hits | inhibition, % at 12.5 µM | AID 720574, 2013 | GST-KDM4C 2-372, H3K9me3 peptide, LANCE TR-FRET;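 active = mean replicate inhibition above about 25%, with at least 55% of replicates also reaching it, limit read from the data, passing the limit was not always enough; inconclusive = only one of those two conditions met; inactive = neither condition met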
# Target sequence (Q9H3R0 2-372 limits assumed): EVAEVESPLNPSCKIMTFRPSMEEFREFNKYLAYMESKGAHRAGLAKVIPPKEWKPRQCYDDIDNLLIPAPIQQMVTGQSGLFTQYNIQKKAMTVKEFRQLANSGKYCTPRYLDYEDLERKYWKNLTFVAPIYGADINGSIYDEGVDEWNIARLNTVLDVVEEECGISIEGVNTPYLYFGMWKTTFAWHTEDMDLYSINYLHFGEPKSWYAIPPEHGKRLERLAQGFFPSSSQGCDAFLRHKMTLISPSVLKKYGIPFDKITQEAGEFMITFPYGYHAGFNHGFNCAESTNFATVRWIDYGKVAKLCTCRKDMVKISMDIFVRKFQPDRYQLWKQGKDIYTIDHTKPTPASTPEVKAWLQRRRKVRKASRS
#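 System: N-terminal GST-fused human GASC-1 (KDM4C) fragment, residues 2-372; amount: enzyme final amount 10 nM; incubation: reaction 30 min RT, detection step 1 h RT; medium: HEPES buffer, pH 7.5, plus ascorbate; technique: LANCE TR-FRET, Eu antibody, ULight-streptavidin, EDTA, ex 340 nm, em 618/671 nm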
# T cruzi growth-1: T. cruzi intracellular proliferation inhibitors, primary screen, cell-based, beta-gal Tulahuen parasites, NIH3T3 host, luminescence; T. cruzi beta-gal in NIH3T3, GalScreen luminescence, 90 h; inhibition, % at 8.34 µM; 77,000 compounds, 5.9% hits;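 active = mean inhibition above about 93%, with at least 55% of replicates each passing it, limit read from the data, passing the limit was not always enough; inconclusive = only one of those two conditions holds; inactive = neither condition holds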
# IDH1 R132H inh: inhibitors of IDH1 R132H reductase, primary screen, biochemical, plate reader, single point; AID 624101, 2012; Isocitrate dehydrogenase [NADP] cytoplasmic (Homo sapiens), O75874; 70,000 compounds, 0.18% hits; inhibition, % at 10 µM; diaphorase/resazurin fluorescence, 60 min; in the data active = inhibition above about 34%; inconclusive = no clear call, values can overlap the other calls; inactive = below about 11%;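 also: 0% = DMSO and 100% = no enzyme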
# Pf Dd2 growth: P. falciparum Dd2 growth inhibitors, primary screen, SYBR Green fluorescence, single dose replicates | 72 h; stronger effect = lower value | activity change, % at 10 µM | 94,000 compounds, 2.3% hits; in the data active = activity change below about -80%; inconclusive = no clear call, values can overlap the other calls
# T cruzi growth-2: T. cruzi intracellular proliferation inhibitors, confirmation, cell-based, NIH3T3 host, beta-gal parasite, luminescence, cherry-pick. shares compounds with T cruzi growth-1. T. cruzi beta-gal in NIH3T3, GalScreen luminescence, 90 h. inhibition, % at 8.35 µM. 5,600 compounds, 72% hits. AID 651739, 2012;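 active = mean replicate inhibition above about 95% and at least 55% of replicates individually reaching it, limit read from the data; inconclusive = only one of the two criteria is met; inactive = neither criterion is met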
# T cruzi growth-3: inhibitors of intracellular T. cruzi replication, confirmation, NIH3T3 host cells, beta-gal parasites, cherry-pick, set 2 | shares compounds with T cruzi growth-1 | T. cruzi beta-gal in NIH3T3, GalScreen luminescence, 90 h | inhibition, % at 2.09 µM | 5,600 compounds, 21% hits;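 active = mean inhibition above about 95%, with at least 55% of replicates also reaching it, limit read from the data; inconclusive = meets just one of the two conditions; inactive = meets neither condition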;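 also: plate controls were neutral control median for no effect and positive control median for full effect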
# 3T3 cytotox: cytotoxicity in mouse NIH/3T3 fibroblasts, confirmation, cytotoxicity control for T. cruzi proliferation inhibitor project, cell-based, cherry-pick, single point; shares compounds with T cruzi growth-1; NIH/3T3 viability, CellTiter-Glo ATP luminescence, 90 h; cytotoxicity (signal decrease), % at 8.35 µM; 5,600 compounds, 14% hits;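 active = mean signal decrease across replicates above about 35% based on untreated-well scatter, with enough replicates individually passing, limit read from the data; inconclusive = no rule stated though some were filed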;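 also: 0% = median of neutral control wells and 100% = median of positive control wells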
# 3T3 cytotox 2: NIH/3T3 fibroblast cytotoxicity, confirmation, cytotoxicity control, cell-based, cherry-pick, single point, set 2. shares compounds with T cruzi growth-1. NIH/3T3 viability, CellTiter-Glo ATP luminescence, 90 h. inhibition, % at 24.9 µM. 5,600 compounds, 56% hits;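 active = mean loss of cell viability signal at or above a set limit, and enough replicates individually reaching it; inconclusive = meets only the mean limit or only the replicate share; inactive = meets neither condition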;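 also: 0% = median of neutral control wells and 100% = median of positive control wells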
# Active calls of the source: *; ? = inconclusive; · = no result shown. An excerpt weighted towards active compounds, which were near 5.8% of everything screened.
SMILES,GASC1 inh,T cruzi growth-1,IDH1 R132H inh,Pf Dd2 growth,T cruzi growth-2,T cruzi growth-3,3T3 cytotox,3T3 cytotox 2
CCCC#Cc1ccc([C@H]2[C@H](CO)N3CCCCN(CC4CC4)C[C@@H]23)cc1,·,98*,·,-46,109*,43,?,105*
N#C[C@@H]1[C@@H](c2ccc(-c3ccc(F)cc3)cc2)[C@H](CO)N1C(=O)Cc1ccccc1,-1,62,·,-19,·,·,·,·
O=C(COc1ccc(Cl)cc1C1C2=C(CCCC2=O)NC2=C1C(=O)CCC2)Nc1ccc(Cl)cc1,·,·,0,·,·,·,·,·
O=C(N/N=C/c1ccc(F)c(Oc2ccccc2)c1)c1ccccn1,·,·,0,·,·,·,·,·
C[C@H](CO)N1C[C@H](C)[C@H](CN(C)C(=O)Cc2ccccc2)Oc2cc(C#Cc3ccccc3F)ccc2S1(=O)=O,2,127*,-1,-25,95*,74,21,?
O=[N+]([O-])c1ccc(CSc2nnc(-c3ccccn3)n2-c2ccccc2)cc1,·,·,0,·,·,·,·,·
COc1ccc(S(=O)(=O)N(C)C[C@@H]2OCCCC[C@H](C)Oc3ccc(NS(=O)(=O)c4cccs4)cc3C(=O)N([C@H](C)CO)C[C@@H]2C)cc1,0,-8,-2,-39,·,·,·,·
CCOc1ccc(Br)cc1C(=O)NCCc1c[nH]c2ccccc12,·,·,0,·,·,·,·,·
CN(C)C(=O)c1cccc(-c2ccc([C@@H]3[C@@H](C#N)N(C(=O)C4CCC4)[C@@H]3CO)cc2)c1,-3,89,·,31,·,·,·,·
CC1=C(C(=O)Nc2ccccc2)C(c2ccccc2OCc2ccccc2)n2nnnc2N1 (stereo unspecified),·,·,2,·,·,·,·,·
COc1cccc(S(=O)(=O)Nc2ccc3c(c2)[C@H]2C[C@H](CC(=O)NCc4ccccc4F)O[C@H](CO)[C@H]2O3)c1,0,143*,0,-44,98*,0,-16,2
CN(C)C(=O)c1cccc(-c2ccc3c(c2)[C@H]2[C@H](CCN2C(=O)c2ccc4c(c2)OCO4)[C@H](CO)N3)c1,0,64,·,-14,·,·,·,·
Cc1ccc(NC(=O)CSc2nnc(-c3cccnc3)n2-c2ccc(Br)cc2)cc1F,·,·,0,·,·,·,·,·
C[C@H](CO)N1C[C@H](C)[C@H](CN(C)Cc2ccc(Oc3ccccc3)cc2)Oc2ccc(N(C)C)cc2C1=O,-1,98*,1,-11,?,8,-6,101*
COc1ccc(C#Cc2ccc([C@H]3[C@H]4CN(C(=O)Nc5ccccc5)CCCCN4[C@H]3CO)cc2)cc1,-1,119*,·,-77,108*,56,19,22
N#C[C@H]1[C@H](c2ccc(C#CCC3CCCC3)cc2)[C@@H](CO)N1C(=O)c1ccccn1,-2,97*,·,-39,95*,111*,21,104*
O=C(C1CCOCC1)N1CC[C@@H]2[C@@H](CO)Nc3ccc(-c4ccc(F)cc4)cc3[C@@H]21,3,105*,·,32,99*,60,-13,14
C[C@H](CO)N1C[C@H](C)[C@H](CN(C)S(=O)(=O)c2cccs2)OCCCC[C@H](C)Oc2ccc(NC(=O)Nc3ccc(F)cc3)cc2C1=O,-1,92,2,-28,·,·,·,·
Cc1ccccc1S(=O)(=O)N1CCCCN2[C@H](C1)[C@@H](c1ccc(-c3cncnc3)cc1)[C@@H]2CO,-4,78,·,-10,·,·,·,·
CC(C)OC(=O)CSc1nc2c(c(-c3ccccc3)c1C#N)CCC2,·,·,0,·,·,·,·,·
O=C(Cc1ccccn1)N[C@H]1CC[C@@H](CCNS(=O)(=O)c2cccc(F)c2)O[C@@H]1CO,6,101*,2,2,41,19,5,18
COc1ccc(NC(=O)Nc2ccc3c(c2)C(=O)N([C@@H](C)CO)C[C@@H](C)[C@@H](CN(C)S(=O)(=O)c2ccc(C)cc2)OCCCC[C@@H](C)O3)cc1,-3,97*,-2,-60,104*,31,-24,-11
CCOc1c(CNCc2ccccn2)cccc1OC,·,·,0,·,·,·,·,·
COc1ccc(-c2ccc(C#N)c(SCC(=O)Nc3cccc(C(F)(F)F)c3)n2)cc1,·,·,0,·,·,·,·,·
C[C@@H]1CN([C@@H](C)CO)C(=O)c2cc(NC(=O)Nc3ccc(C(F)(F)F)cc3)ccc2O[C@@H](C)CCCCO[C@H]1CN(C)S(=O)(=O)c1cccs1,0,100*,·,-40,105*,112*,25,16
SMILES,GASC1 inh,T cruzi growth-1,IDH1 R132H inh,Pf Dd2 growth,T cruzi growth-2,T cruzi growth-3,3T3 cytotox,3T3 cytotox 2
COCC(=O)N1[C@H](CO)[C@@H](c2ccc(C#CCC3CCCC3)cc2)[C@@H]1C#N,-1,60,·,-9,·,·,·,·
C/C=C/c1ccc2c(c1)O[C@H](CN(C)Cc1cccnc1)[C@@H](C)CN([C@H](C)CO)S2(=O)=O,0,106*,?,-22,103*,100*,48*,71*
CCn1c(SCC(=O)Nc2ccc([N+](=O)[O-])cc2)nnc1-c1ccccc1F,·,·,0,·,·,·,·,·
O=C(/C=C/c1ccccc1)O[C@@H]1C[C@@](O)(C(=O)O)C[C@@H](O)[C@@H]1O,·,·,0,·,·,·,·,·
C[C@@H]1CN([C@@H](C)CO)S(=O)(=O)c2ccc(C#CC3CCCC3)cc2O[C@H]1CN(C)C(=O)Cc1ccncc1,-2,113*,·,-86*,99*,47,21,72*
O=C(c1cccc(F)c1)N1CCCCN2[C@H](CO)[C@H](c3ccc(/C=C/c4ccccc4)cc3)[C@H]2C1,-4,111*,·,-58,102*,81,91*,104*
C[C@H]1CCCCO[C@H](CN(C)S(=O)(=O)c2cccs2)[C@@H](C)CN([C@@H](C)CO)C(=O)c2cc(NC(=O)Nc3ccc(C(F)(F)F)cc3)ccc2O1,-3,99*,·,-71,105*,109*,-22,-2
CC(C)C#Cc1cnc2c(c1)C(=O)N([C@@H](C)CO)C[C@H](C)[C@H](CN(C)C(=O)Nc1ccc(F)cc1)O2,-2,102*,·,-34,46,40,30,?
CC1(C)[C@H]2CC=C(/C=N\NC(=O)c3ccc(C(=O)NO)cc3)[C@@H]1C2,·,·,0,·,·,·,·,·
Cc1nc(SCC(=O)c2cc3ccccc3oc2=O)c(C(N)=O)c(C)c1C,·,·,1,·,·,·,·,·
